{"data": "Assay results of several laboratories", "effect on": "cell growth or viability", "note": "Each line is one published result; the experiments were not run side by side."}
{"Compound": "CNc1ncc2c(/C=C/C(=O)N3CCC(OC)CC3)nn(Cc3cccc(OC)c3)c2n1", "cell line": "OE33", "test": "resazurin", "conditions": "5 days", "quantity": "EC50", "result": "2.89 µM"}
{"Compound": "CC(=NNC(=O)c1ccncc1)c1ccc(Nc2nnc(-c3ccc(Cl)cc3)c3ccccc23)cc1", "cell line": "HepG2", "test": "MTT", "conditions": "0.156 µM", "quantity": "cell death", "result": "17.1%"}
{"Compound": "CCOC(=O)c1nn(-c2cccc(Cl)c2)/c(=N/N=C(\\C)c2ccc(NC(=O)c3ccccc3)cc2)s1", "cell line": "HepG2", "test": "MTT", "conditions": "0.625 µM", "quantity": "viability", "result": "3.18%"}
{"Compound": "CC(C)(C)c1cnc(CSc2cnc(NC(=O)C3CCN(CCCCCCCCSc4cccc5c4CN(C4CCC(=O)NC4=O)C5=O)CC3)s2)o1 (stereo not shown)", "cell line": "HH", "test": "CCK-8", "conditions": "0.5 µM", "quantity": "viability", "result": "0%"}
{"Compound": "C=CC(=O)NC1CCN(c2ncc3ncnc(Nc4ccc(Oc5ccc6c(c5)ncn6C)c(C)c4)c3n2)CC1", "cell line": "SBC-5", "quantity": "EC50", "result": "0.325 µM"}
{"Compound": "CC(=NNC(N)=S)c1ccc(Nc2nnc(-c3ccc(Cl)cc3)c3ccccc23)cc1", "cell line": "HepG2", "test": "MTT", "conditions": "2.5 µM", "quantity": "cell death", "result": "91.9%"}
{"Compound": "CNc1ncc2c(/C=C/C(=O)N3CCC(OC)CC3)nn(CC3CCCCC3)c2n1", "cell line": "OE33", "test": "resazurin", "conditions": "5 days", "quantity": "EC50", "result": "6.51 µM"}
{"Compound": "CC(=NNC(=O)c1cccnc1)c1ccc(Nc2nnc(-c3ccc(Cl)cc3)c3ccccc23)cc1", "cell line": "HepG2", "test": "MTT", "conditions": "5 µM", "quantity": "cell death", "result": "96.8%"}
{"Compound": "CC(C)(C)c1cnc(CSc2cnc(NC(=O)C3CCN(C(=O)CCCSc4cccc5c4C(=O)N(C4CCC(=O)NC4=O)C5=O)CC3)s2)o1 (stereo not shown)", "cell line": "HH", "test": "CCK-8", "conditions": "0.2 µM", "quantity": "viability", "result": "96.7%"}
{"Compound": "CNc1ncc2c(/C=C/C(=O)N3CCCC(N(C)C)C3)nn(CC3CCCC3)c2n1 (stereo not shown)", "cell line": "OE33", "test": "resazurin", "conditions": "5 days", "quantity": "EC50", "result": "17.7 µM"}
{"Compound": "O=C(Nc1ccc(Oc2nnc(-c3ccc(Cl)cc3)c3ccccc23)cc1)c1cccc([N+](=O)[O-])c1", "cell line": "HepG2", "test": "MTT", "conditions": "10 µM", "quantity": "cell death", "result": "93.8%"}
{"Compound": "CNc1ncc2c(/C=C/C(=O)N3CCC(OC)CC3)nn(CC3OCCO3)c2n1", "cell line": "OE33", "test": "resazurin", "conditions": "5 days", "quantity": "EC50", "result": "> 30 µM"}
{"Compound": "CC(=NNC(=S)Nc1ccccc1)c1ccc(Nc2nnc(-c3ccc(Cl)cc3)c3ccccc23)cc1", "cell line": "HepG2", "test": "MTT", "conditions": "0.312 µM", "quantity": "cell death", "result": "0.861%"}
{"Compound": "CNc1ncc2c(/C=C/C(=O)N3CCC(OC)CC3)nn(Cc3ccccc3)c2n1", "cell line": "OE33", "test": "resazurin", "conditions": "5 days", "quantity": "EC50", "result": "7.49 µM"}
{"Compound": "CC(C)(C)c1cnc(CSc2cnc(NC(=O)C3CCN(CCCCCCCCSc4cccc5c4C(=O)N(C4CCC(=O)NC4=O)C5=O)CC3)s2)o1 (stereo not shown)", "cell line": "HH", "test": "CCK-8", "conditions": "0.15 µM", "quantity": "viability", "result": "16.5%"}
{"Compound": "CCOC(=O)c1nn(-c2cccc(Cl)c2)/c(=N/N=C(\\C)c2ccc(NC(=O)c3ccc(Cl)cc3)cc2)s1", "cell line": "HepG2", "test": "MTT", "conditions": "10 µM", "quantity": "viability", "result": "4.04%"}
{"Compound": "O=C(Nc1ccc(Oc2nnc(-c3ccc(Cl)cc3)c3ccccc23)cc1)c1ccccc1", "cell line": "HepG2", "test": "MTT", "conditions": "78 nM", "quantity": "cell death", "result": "3.97%"}
{"Compound": "CC(C)(C)c1cnc(CSc2cnc(NC(=O)C3CCN(CCCCCCCSc4cccc5c4C(=O)N(C4CCC(=O)NC4=O)C5=O)CC3)s2)o1 (stereo not shown)", "cell line": "HH", "test": "CCK-8", "conditions": "0.5 µM", "quantity": "viability", "result": "0%"}
{"Compound": "CNc1ncc2c(/C=C/C(=O)N3CCC(OC)CC3)nn(Cc3ccccc3C(F)(F)F)c2n1", "cell line": "OE33", "test": "resazurin", "conditions": "5 days", "quantity": "EC50", "result": "11.4 µM"}
{"Compound": "CC(C)(C)c1cnc(CSc2cnc(NC(=O)C3CCN(C(=O)COCCOCCSc4cccc5c4C(=O)N(C4CCC(=O)NC4=O)C5=O)CC3)s2)o1 (stereo not shown)", "cell line": "HH", "test": "CCK-8", "conditions": "0.4 µM", "quantity": "viability", "result": "47.3%"}
{"Compound": "CNc1ncc2c(/C=C/C(=O)N3CCC(OC)CC3)nn(CC(OC)OC)c2n1", "cell line": "OE33", "test": "resazurin", "conditions": "5 days", "quantity": "EC50", "result": "> 30 µM"}
{"Compound": "CC(=NNC(=O)c1ccccc1Cl)c1ccc(Nc2nnc(-c3ccc(Cl)cc3)c3ccccc23)cc1", "cell line": "HepG2", "test": "MTT", "conditions": "0.312 µM", "quantity": "cell death", "result": "19.8%"}
